Measured values published in ChEMBL document CHEMBL2010745, “Optimization of the First Selective Steroid-11β-hydroxylase (CYP11B1) Inhibitors for the Treatment of Cortisol Dependent Diseases” (ACS Med Chem Lett, 2011).
pIC50: −log10 of the molar value.

Legend:
[1] = species: Homo sapiens; experiment: Selectivity ratio of IC50 for human CYP11B2 to IC50 for human CYP11B1
[2] = target: T1, CYP19 (aromatase) (Homo sapiens, UniProt P11511); experiment: Inhibition of CYP19 in human placental microsomes using [1beta-3H]androstenedione as substrate at 0.5 uM; conditions: probe [1beta-3H]androstenedione
T1 sequence (P11511 whole entry): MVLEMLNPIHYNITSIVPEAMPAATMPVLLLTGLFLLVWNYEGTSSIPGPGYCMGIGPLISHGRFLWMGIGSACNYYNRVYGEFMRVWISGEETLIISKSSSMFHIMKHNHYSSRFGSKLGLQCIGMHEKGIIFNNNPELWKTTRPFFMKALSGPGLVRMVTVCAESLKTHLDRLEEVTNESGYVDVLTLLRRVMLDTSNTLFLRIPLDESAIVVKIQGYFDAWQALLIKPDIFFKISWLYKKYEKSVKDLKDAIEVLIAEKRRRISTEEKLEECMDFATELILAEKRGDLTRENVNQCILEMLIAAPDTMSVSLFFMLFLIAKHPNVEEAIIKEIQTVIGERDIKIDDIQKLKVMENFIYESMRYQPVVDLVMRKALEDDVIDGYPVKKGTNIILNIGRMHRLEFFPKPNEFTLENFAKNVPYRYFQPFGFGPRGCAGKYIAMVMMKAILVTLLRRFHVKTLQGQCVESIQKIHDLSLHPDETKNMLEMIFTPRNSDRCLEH

[3] = target: T2, CYP17 (Homo sapiens, UniProt P05093); experiment: Inhibition of human recombinant CYP17 expressed in Escherichia coli using progesterone as substrate at 2 uM; conditions: probe progesterone
T2 sequence (P05093 whole entry): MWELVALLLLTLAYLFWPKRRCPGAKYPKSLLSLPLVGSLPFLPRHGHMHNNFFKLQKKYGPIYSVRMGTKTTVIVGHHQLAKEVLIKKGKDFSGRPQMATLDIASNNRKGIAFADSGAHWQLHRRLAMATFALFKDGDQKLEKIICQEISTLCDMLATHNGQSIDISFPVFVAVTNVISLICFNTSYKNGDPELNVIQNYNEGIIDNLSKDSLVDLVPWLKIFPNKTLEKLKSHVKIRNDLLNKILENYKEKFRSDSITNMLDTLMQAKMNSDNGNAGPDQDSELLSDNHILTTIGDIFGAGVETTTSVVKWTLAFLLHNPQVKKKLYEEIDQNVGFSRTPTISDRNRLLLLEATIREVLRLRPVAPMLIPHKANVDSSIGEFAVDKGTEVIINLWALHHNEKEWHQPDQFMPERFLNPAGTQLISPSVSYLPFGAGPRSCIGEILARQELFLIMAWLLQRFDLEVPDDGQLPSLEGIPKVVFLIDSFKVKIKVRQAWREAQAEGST
Outline: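 Recombinantly expressed human CYP17 with progesterone as substrate. Inhibition is reported as percent at an inhibitor concentration of 2.0 μM.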

[4] = target: T3, Cytochrome P450 11B1, mitochondrial (Homo sapiens, UniProt P15538); experiment: Inhibition of human CYP11B1 expressed in hamster V79 MZ cells using [3H] 11 deoxycorticosterone as substrate by HPLC radioflow detector; type: cell-based
T3 sequence (P15538 whole entry): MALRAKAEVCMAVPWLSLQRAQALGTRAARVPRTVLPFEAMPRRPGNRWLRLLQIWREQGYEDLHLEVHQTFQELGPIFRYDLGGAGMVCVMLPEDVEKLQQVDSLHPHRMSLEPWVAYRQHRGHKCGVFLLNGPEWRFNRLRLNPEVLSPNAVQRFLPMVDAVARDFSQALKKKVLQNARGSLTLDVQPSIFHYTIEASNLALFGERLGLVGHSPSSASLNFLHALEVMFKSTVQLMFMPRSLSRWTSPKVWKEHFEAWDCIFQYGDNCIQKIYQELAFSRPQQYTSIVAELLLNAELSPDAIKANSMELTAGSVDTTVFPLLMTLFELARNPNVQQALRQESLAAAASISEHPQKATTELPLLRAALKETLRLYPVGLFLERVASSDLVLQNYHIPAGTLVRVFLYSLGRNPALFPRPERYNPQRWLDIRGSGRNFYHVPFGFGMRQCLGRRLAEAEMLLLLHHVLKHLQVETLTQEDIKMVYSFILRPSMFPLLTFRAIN

[5] = target: T4, Cytochrome P450 11B2, mitochondrial (Homo sapiens, UniProt P19099); experiment: Inhibition of human CYP11B2 expressed in hamster V79 MZ cells using [3H] 11 deoxycorticosterone as substrate by HPLC radioflow detector; type: cell-based
T4 sequence (P19099 whole entry): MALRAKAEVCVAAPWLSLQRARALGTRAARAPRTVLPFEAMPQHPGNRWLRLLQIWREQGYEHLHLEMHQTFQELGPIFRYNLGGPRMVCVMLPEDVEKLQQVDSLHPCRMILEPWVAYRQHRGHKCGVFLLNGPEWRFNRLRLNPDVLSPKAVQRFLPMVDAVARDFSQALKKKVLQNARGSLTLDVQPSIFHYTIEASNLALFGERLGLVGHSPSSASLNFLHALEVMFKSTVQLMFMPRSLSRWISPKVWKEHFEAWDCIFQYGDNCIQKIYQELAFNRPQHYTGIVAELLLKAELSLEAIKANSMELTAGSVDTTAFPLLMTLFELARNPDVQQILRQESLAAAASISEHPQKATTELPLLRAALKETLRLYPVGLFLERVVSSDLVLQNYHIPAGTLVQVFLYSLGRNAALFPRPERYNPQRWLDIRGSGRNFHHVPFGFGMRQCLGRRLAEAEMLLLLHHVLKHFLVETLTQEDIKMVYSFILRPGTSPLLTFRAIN

[6] = target: T4, Cytochrome P450 11B2, mitochondrial; experiment: Inhibition of human CYP11B2 expressed in hamster V79 MZ cells using [3H] 11 deoxycorticosterone as substrate at 500 nM by HPLC radioflow detector; type: cell-based; conditions: v79, 0.5 µM

Compound | Ratio IC50 [1] | inhibition at 0.5 µM [2] [%] | inhibition at 2 µM [3] [%] | pIC50 [4] | pIC50 [5] | inhibition (INH) [6]
c1csc(-c2ncccc2Cn2ccnc2)c1 | 16 | < 10 | < 10 |  |  | 
c1ccc2sc(-c3ccc(Cn4ccnc4)cn3)cc2c1 | 1 |  |  |  |  | 
Clc1ncc(Cn2ccnc2)cc1-c1cccs1 | 6 | < 10 | < 10 | 7.14 | 6.38 | 
Brc1ccc(Cn2ccnc2)cn1 |  |  |  |  | < 6.00 | 
c1ccc2c(-c3ccc(Cn4ccnc4)cn3)cncc2c1 | 10 |  |  |  |  | 
c1ccc2c(-c3ccc(Cn4ccnc4)cn3)csc2c1 | 29 | < 10 | < 10 |  |  | 
Brc1ncccc1Cn1ccnc1 | 15 | < 10 | < 10 |  |  | 
c1cncc(Cn2ccnc2)c1 |  |  |  |  | < 6.00 | 
c1cn(Cc2ccc(-c3cncnc3)nc2)cn1 |  |  |  |  |  | Not Active
c1coc(-c2cc(Cn3ccnc3)cnc2-c2ccco2)c1 | 29 |  |  |  |  | 
c1ccc(N(c2ccccc2)c2ccc(-c3ccc(Cn4ccnc4)cn3)cc2)cc1 |  | < 10 | < 10 |  |  | Not Active
c1cc(Cn2ccnc2)ccn1 |  |  |  |  | < 6.00 | 
Clc1ncc(Cn2ccnc2)cc1Br | 3.4 |  |  |  |  | 
c1ccc(-c2cc(Cn3ccnc3)cnc2-c2ccccc2)cc1 | 2.4 | < 10 | < 10 |  |  | 
N#Cc1ncccc1Cn1ccnc1 |  |  |  |  | < 6.00 | 
c1ccc2oc(-c3ccc(Cn4ccnc4)cn3)cc2c1 |  |  |  |  | < 6.00 | 
O=Cc1ccc(-c2ccc(Cn3ccnc3)cn2)s1 | 16 | 19 | < 10 |  |  | 
c1csc(-c2ccc(Cn3ccnc3)cn2)c1 | 17 | < 10 | < 10 |  |  | 

Second part, the compound after the results:

Ratio IC50 [1] | inhibition at 0.5 µM [2] [%] | inhibition at 2 µM [3] [%] | pIC50 [4] | pIC50 [5] | inhibition (INH) [6] | Compound
2.6 | 30 |  |  |  |  | Clc1ccc(-c2ccc(Cn3ccnc3)cn2)s1
37 | < 10 | < 10 |  |  |  | c1cn(Cc2ccc(-c3ccoc3)nc2)cn1
18 |  |  |  |  |  | c1ccc(-c2ccc(Cn3ccnc3)cn2)cc1
5 | < 10 | < 10 |  |  |  | Nc1ccc(-c2ccc(Cn3ccnc3)cn2)cc1
3.2 |  |  |  |  |  | c1ccc2cc(-c3ccc(Cn4ccnc4)cn3)ccc2c1
10 | < 10 | < 10 |  |  |  | Fc1ccc(-c2ccc(Cn3ccnc3)cn2)cc1
3.5 |  |  |  |  |  | c1cc(-c2ccc(Cn3ccnc3)cn2)ccn1
 |  |  |  | < 6.00 |  | N#Cc1ccc(-c2ccc(Cn3ccnc3)cn2)cc1
 |  |  | < 6.00 | < 6.00 |  | COc1ccc(-c2ccc(Cn3ccnc3)cn2)cn1
31 | < 10 | < 10 |  |  |  | Nc1cccc(-c2ccc(Cn3ccnc3)cn2)c1
 | < 10 | < 10 |  | < 6.00 |  | COc1ccc(-c2ccc(Cn3ccnc3)cn2)cc1
 | < 10 | < 10 | < 6.00 | < 6.00 |  | COc1ccc(-c2ccc(Cn3ccnc3)cn2)cc1OC
24 | < 10 | < 10 |  |  |  | Fc1ccccc1-c1ccc(Cn2ccnc2)cn1
 |  |  |  | < 6.00 |  | N#Cc1cccc(-c2ccc(Cn3ccnc3)cn2)c1
 | < 10 | < 10 |  | < 6.00 |  | Cc1ccc(-c2ccc(Cn3ccnc3)cn2)cc1N
26 | < 10 | < 10 |  |  |  | c1cn(Cc2ccc(-c3ccsc3)nc2)cn1
49 | < 10 | < 10 |  |  |  | c1ccc2c(-c3ccc(Cn4ccnc4)cn3)cccc2c1
26 | < 10 | < 10 |  |  |  | COc1ccccc1-c1ccc(Cn2ccnc2)cn1
5 | < 10 | < 10 |  |  |  | Fc1ccc(-c2ccc(Cn3ccnc3)cn2)cc1F
 | < 10 | < 10 |  | < 6.00 |  | Fc1cccc(-c2ccc(Cn3ccnc3)cn2)c1
 | < 10 | < 10 |  | < 6.00 |  | O=Cc1ccc(-c2ccc(Cn3ccnc3)cn2)cc1
31 | < 10 | < 10 |  |  |  | c1coc(-c2ccc(Cn3ccnc3)cn2)c1
8 |  |  |  |  |  | c1cncc(-c2ccc(Cn3ccnc3)cn2)c1
21 | < 10 | < 10 |  |  |  | Nc1ccccc1-c1ccc(Cn2ccnc2)cn1
14 |  |  |  |  |  | Oc1ccc(-c2ccc(Cn3ccnc3)cn2)cc1F
